Assay type in all cases: functional
The test system of one test is MDA-MB-231. Nature of the test: Cytotoxicity against human MDA-MB-231 cells after 48 hrs by sulforhodamine B assay. The settings on record: MDA-MB-231, 48 h; for CC50: read-out: LC50 (the source's name). The procedure, abridged: (§1)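 Human carcinoma lines (A-549 lung, MDA-MB-231 breast adenocarcinoma, HT-29 colorectal, PSN-1 pancreas). Cell survival estimated with the NCI algorithm. Three dose-response parameters derived: GI50 (50% growth inhibition vs control cells), TGI (total growth inhibition vs control) and LC50 (50% cell death vs control). GI50 calculated by a literature procedure.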

For a further test, the system named is HT-29. The experiment in a line: Cytotoxicity against human HT-29 cells after 48 hrs by sulforhodamine B assay. The settings on record: HT-29, 48 h; for CC50: read-out: LC50 (the source's name). The procedure, abridged: as §1
For the next test, the system named is A549. Nature of the test: Cytotoxicity against human A549 cells after 48 hrs by sulforhodamine B assay. The settings on record: A549, 48 h; for CC50: read-out: LC50 (the source's name). The procedure, abridged:
as §1

The test system of a further test is PSN1. The experiment in a line: Cytotoxicity against human PSN1 cells after 48 hrs by sulforhodamine B assay. The settings on record: PSN1, 48 h; for CC50: read-out: LC50 (the source's name). The procedure, abridged:
as §1

Bounds are passed on as bounds.

Here are results for two molecules from ChEMBL document CHEMBL4130542, “Daedophamide, a Cytotoxic Cyclodepsipeptide from a Daedalopelta sp. Sponge Collected in Indonesia” (2017).

With `COc1cccc2c1C(=O)c1c(O)c3c(c(O)c1C2=O)C[C@@](O)(C(=O)CO)C[C@@H]3O[C@H]1C[C@H](N)[C@H](O)[C@H](C)O1` [DOXORUBICIN], the GI50 with MDA-MB-231 came out at 200 nM; in the test on HT-29, 300 nM; in the test on A549, 200 nM; in the test with PSN1, 200 nM. Also, the TGI worked out at 500 nM with MDA-MB-231, 900 nM in the test with HT-29, 900 nM in the test with A549 and 500 nM in the test on PSN1. In addition, the CC50 with MDA-MB-231 was 2400 nM; with HT-29 it was greater than 17200 nM; with A549, greater than 17200 nM; in the test on PSN1, 3100 nM.
`CO[C@H](C)[C@@H]1NC(=O)[C@H](CCC(N)=O)N(C)C(=O)[C@H](CC(C)C)NC(=O)[C@@H](CCCNC(=N)N)NC(=O)[C@@H](CO)NC(=O)[C@H](NC(=O)[C@@H](NC(=O)[C@H](O)[C@H](O)[C@H](CCCNC(=N)N)NC(=O)[C@@H](C)NC(=O)[C@H](C)[C@H](O)[C@H](C)C[C@H](C)CC(C)C)[C@@H](C)[C@@H](C)C(N)=O)[C@@H](C)OC(=O)[C@@H]2CCCCN2C(=O)[C@@H](CC(=O)O)NC1=O`: the GI50 was determined as 300 nM with MDA-MB-231, 600 nM in the test with HT-29, 400 nM in the test with A549 and 200 nM in the test on PSN1. The TGI in the test with MDA-MB-231 was found to be 600 nM; in the test on HT-29, 800 nM; in the test with A549, 500 nM; with PSN1, 300 nM. The CC50 worked out at 900 nM in the test on MDA-MB-231, 1300 nM with HT-29, 700 nM with A549 and 600 nM in the test with PSN1.
